Columns and labels:
KB/VCR = assay: Reversal of P-gp-mediated multidrug resistance in human KB/VCR cells assessed as reversal factor, ratio of vincristine ID50 without drug to vincristine ID50 with drug at 10 uM after 48 hrs by MTT assay; type: cell-based
Method in brief: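 KB/VCR cells in RPMI 1640 with 10% FBS (37 °C, 5% CO₂) seeded at 6 × 10⁴/ml in 24-well plates. They were co-treated with a range of vincristine concentrations, with or without test compound at 10 μM, and viability read by MTT. Vincristine ID₅₀ was derived relative to untreated cells (100%). RF = ID₅₀ of vincristine alone / ID₅₀ with compound. Triplicates, repeated at least thrice.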

[1] = Cytotoxicity against vincristine-resistant human KB/VCR cells at 10 uM after 48 hrs by MTT assay; type: functional
Method in brief: (§1)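 Cells grown in RPMI 1640 with 10% FBS at 37 °C, 5% CO₂ until roughly 50–70% confluent, then cultured in 24-well plates and exposed to vehicle (DMSO) or test compound alone at 10 μM for 48 h. Percent growth inhibition measured by MTT assay; three replicates per treatment, assay repeated at least thrice.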

K562 = assay: Cytotoxicity against human K562 cells at 10 uM after 48 hrs by MTT assay; type: functional; settings: K562, 48 h; method in brief: as §1
KB = assay: Cytotoxicity against human KB cells at 10 uM after 48 hrs by MTT assay; type: functional; method in brief: as §1
[2] = Cytotoxicity against adriamycin-resistant human K562/A02 cells at 10 uM after 48 hrs by MTT assay; type: functional; settings: K562/A02, 48 h; method in brief: as §1

| SMILES | Ratio (KB/VCR) | inhibition at 10 µM [1] | inhibition at 10 µM (K562) | inhibition at 10 µM (KB) | inhibition at 10 µM [2] |
| --- | --- | --- | --- | --- | --- |
| COc1ccc2c(c1)CCc1ccc(OC)c(c1)Oc1ccc(cc1)-c1nc(N)sc1-c1cccc(c1)O2 | 12.3 | 0% | 58.7% | 0% | 26.8% |
| Nc1nc2c(s1)-c1cccc(c1)Oc1ccc(O)cc1CCc1ccc(O)c(c1)Oc1ccc-2cc1 | 13.8 | 0% | 11.6% | 0% | 10.1% |
| NNc1nc2c(s1)-c1cccc(c1)Oc1ccc(O)cc1CCc1ccc(O)c(c1)Oc1ccc-2cc1 |  | 19.4% | 37.1% | 51.1% | 13.7% |
| COc1ccc2c(c1)CCc1ccc(OC)c(c1)Oc1ccc(cc1)-c1nc(NN)sc1-c1cccc(c1)O2 | 10.6 | 0% | 32.1% | 0% | 18.8% |
| COc1ccc2c(c1)CCc1ccc(OC)c(c1)Oc1ccc(cc1)C(O)C(Br)c1cccc(c1)O2 (centres undefined) | 10.5 | 0% | 38.5% | 2.82% | 11.9% |

Source: ChEMBL document CHEMBL1155259, “Synthesis and multidrug resistance reversal activity of dihydroptychantol A and its novel derivatives” (2009)
